Assay results from ChEMBL document CHEMBL5724801, “EUbOPEN Chemogenomics Library - Multiplex” (2024).
Where “and” joins values, the source holds several entries; their conditions need not be identical. Equal values may be shown once.

Test system: Fibroblast
Test: Multiplex assay against human fibroblast
Format: toxicity, cell-based
Procedure, shortened: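 Phenotypes for tubulin, mitochondrial mass and membrane permeability are expressed as per cents of healthy-nucleus cells. Cells were stained live at seeding with Hoechst33342, BioTracker Green Microtubule Cytoskeleton Dye, MitoTracker Red and Annexin V Alexa Fluor 680, then imaged after compound addition on a CQ1 microscope at 37°C and 5% CO2. Machine-learning gating in CellPathfinder separated Hoechst high-intensity objects from normal cells, divided normal cells by nuclear state (healthy, pyknosed, fragmented) and divided pyknosed cells into mitotic or apoptotic.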

[1] = 12 h, 1 µM, compound concentration 1 uM
[2] = 12 h, 10 µM, compound concentration 10 uM
[3] = 24 h, 1 µM, compound concentration 1 uM
[4] = 24 h, 10 µM, compound concentration 10 uM
[5] = 48 h, 1 µM, compound concentration 1 uM
[6] = 48 h, 10 µM, compound concentration 10 uM

In the case of O=C1COc2nccc(-c3ccccc3F)c2CN1Cc1cc(C(F)(F)F)cc(C(F)(F)F)c1, the “Population Apoptotic (%)” value [1] is reported as 38% and 29%, the “Population Fragmented Nuclei (%)” value [1] is reported as 12% and 17% and the “Population Healthy Nuclei (%)” value [1] is reported as 74% and 62%. For the same molecule, the “Population Hoechst High Intensity Objects (%)” value [1] was 2% and 0%, the “Population Membrane Permeable-Phenotype (%)” value [1] was 1% and the “Population Mitochondria Different-Phenotype (%)” value [1] was 7% and 5%. The “Population Mitotic Cells (%)” value [1] was 61% and 70%, the “Population Normal (%)” value [1] was 97% and 99% and the “Population Pyknosed Nuclei (%)” value [1] was 13% and 20%. For the same molecule, the “Population Tubulin-Different-Phenotype (%)” value [1] was 27% and 32%, the “Total Cell Count” value [1] was 195 and 135 and the “Population Apoptotic (%)” value [2] was 54% and 37%. The “Population Fragmented Nuclei (%)” value [2] was 15% and 24%, the “Population Healthy Nuclei (%)” value [2] was 69% and 51% and the “Population Hoechst High Intensity Objects (%)” value [2] was 5% and 8%. For the same molecule, the “Population Membrane Permeable-Phenotype (%)” value [2] was 0% and 4%, the “Population Mitochondria Different-Phenotype (%)” value [2] was 10% and 12% and the “Population Mitotic Cells (%)” value [2] was 45% and 62%. For the same molecule, the “Population Normal (%)” value [2] was 94% and 91%, the “Population Pyknosed Nuclei (%)” value [2] was 14% and 23% and the “Population Tubulin-Different-Phenotype (%)” value [2] was 66% and 50%. For the same molecule, the “Total Cell Count” value [2] was 161 and 132, the “Population Apoptotic (%)” value [3] was 53% and 34% and the “Population Fragmented Nuclei (%)” value [3] was 11% and 20%. The “Population Healthy Nuclei (%)” value [3] was 74% and 58%, the “Population Hoechst High Intensity Objects (%)” value [3] was 3% and 2% and the “Population Membrane Permeable-Phenotype (%)” value [3] was 0% and 2%. The “Population Mitochondria Different-Phenotype (%)” value [3] was 6% and 3%, the “Population Mitotic Cells (%)” value [3] was 46% and 65% and the “Population Normal (%)” value [3] was 96% and 97%. The “Population Pyknosed Nuclei (%)” value [3] was 14% and 20%, the “Population Tubulin-Different-Phenotype (%)” value [3] was 23% and 39% and the “Total Cell Count” value [3] was 203 and 142. The “Population Apoptotic (%)” value [4] was 66% and 55%, the “Population Fragmented Nuclei (%)” value [4] was 18% and 26% and the “Population Healthy Nuclei (%)” value [4] was 71% and 56%. For the same molecule, the “Population Hoechst High Intensity Objects (%)” value [4] was 3% and 6%, the “Population Membrane Permeable-Phenotype (%)” value [4] was 0% and 7% and the “Population Mitochondria Different-Phenotype (%)” value [4] was 11% and 5%. For the same molecule, the “Population Mitotic Cells (%)” value [4] was 33% and 45%, the “Population Normal (%)” value [4] was 96% and 93% and the “Population Pyknosed Nuclei (%)” value [4] was 9% and 16%. The “Population Tubulin-Different-Phenotype (%)” value [4] was 57% and 61%, the “Total Cell Count” value [4] was 162 and 129 and the “Population Apoptotic (%)” value [5] was 75% and 31%. For the same molecule, the “Population Fragmented Nuclei (%)” value [5] was 16% and 29%, the “Population Healthy Nuclei (%)” value [5] was 75% and 55% and the “Population Hoechst High Intensity Objects (%)” value [5] was 5% and 6%. For the same molecule, the “Population Membrane Permeable-Phenotype (%)” value [5] was 0% and 1%, the “Population Mitochondria Different-Phenotype (%)” value [5] was 4% and 1% and the “Population Mitotic Cells (%)” value [5] was 25% and 68%. For the same molecule, the “Population Normal (%)” value [5] was 94% and 93%, the “Population Pyknosed Nuclei (%)” value [5] was 8% and 14% and the “Population Tubulin-Different-Phenotype (%)” value [5] was 28% and 25%. The “Total Cell Count” value [5] was 210 and 143, the “Population Apoptotic (%)” value [6] was 72% and 60% and the “Population Fragmented Nuclei (%)” value [6] was 20% and 39%. For the same molecule, the “Population Healthy Nuclei (%)” value [6] was 72% and 49%, the “Population Hoechst High Intensity Objects (%)” value [6] was 2% and 5% and the “Population Membrane Permeable-Phenotype (%)” value [6] was 0% and 1%. The “Population Mitochondria Different-Phenotype (%)” value [6] was 14% and 8%, the “Population Mitotic Cells (%)” value [6] was 27% and 40% and the “Population Normal (%)” value [6] was 97% and 94%. The “Population Pyknosed Nuclei (%)” value [6] was 6% and 11%, the “Population Tubulin-Different-Phenotype (%)” value [6] was 62% and 47% and the “Total Cell Count” value [6] was 172 and 144.
For CC[C@H]1OC(=O)[C@H](C)[C@@H](O[C@H]2C[C@@](C)(OC)[C@@H](O)[C@H](C)O2)[C@H](C)[C@@H](O[C@@H]2O[C@H](C)C[C@H](N(C)C)[C@H]2O)[C@@]2(C)CC(C)=C(O2)[C@H](C)[C@@H](O)[C@]1(C)O, the “Population Apoptotic (%)” value [1] was 37% and 46%, the “Population Fragmented Nuclei (%)” value [1] was 13% and 23% and the “Population Healthy Nuclei (%)” value [1] was 72% and 57%. The “Population Hoechst High Intensity Objects (%)” value [1] was 2% and 3%, the “Population Membrane Permeable-Phenotype (%)” value [1] was 0% and 9% and the “Population Mitochondria Different-Phenotype (%)” value [1] was 8% and 6%. The “Population Mitotic Cells (%)” value [1] was 62% and 53%, the “Population Normal (%)” value [1] was 97% and 96% and the “Population Pyknosed Nuclei (%)” value [1] was 13% and 18%. The “Population Tubulin-Different-Phenotype (%)” value [1] was 40% and 53%, the “Total Cell Count” value [1] was 176 and 170 and the “Population Apoptotic (%)” value [2] was 48% and 40%. For the same molecule, the “Population Fragmented Nuclei (%)” value [2] was 24% and 41%, the “Population Healthy Nuclei (%)” value [2] was 63% and 33% and the “Population Hoechst High Intensity Objects (%)” value [2] was 3% and 4%. The “Population Membrane Permeable-Phenotype (%)” value [2] was 0% and 14%, the “Population Mitochondria Different-Phenotype (%)” value [2] was 25% and 11% and the “Population Mitotic Cells (%)” value [2] was 52% and 59%. The “Population Normal (%)” value [2] was 96% and 95%, the “Population Pyknosed Nuclei (%)” value [2] was 12% and 25% and the “Population Tubulin-Different-Phenotype (%)” value [2] was 86% and 73%. For the same molecule, the “Total Cell Count” value [2] was 205 and 133, the “Population Apoptotic (%)” value [3] was 52% and 46% and the “Population Fragmented Nuclei (%)” value [3] was 18% and 29%. The “Population Healthy Nuclei (%)” value [3] was 69% and 52%, the “Population Hoechst High Intensity Objects (%)” value [3] was 4% and 3% and the “Population Membrane Permeable-Phenotype (%)” value [3] was 0% and 7%. The “Population Mitochondria Different-Phenotype (%)” value [3] was 7% and 5%, the “Population Mitotic Cells (%)” value [3] was 47% and 53% and the “Population Normal (%)” value [3] was 95% and 96%. For the same molecule, the “Population Pyknosed Nuclei (%)” value [3] was 12% and 17%, the “Population Tubulin-Different-Phenotype (%)” value [3] was 45% and 36% and the “Total Cell Count” value [3] was 173 and 176. The “Population Apoptotic (%)” value [4] was 52% and 46%, the “Population Fragmented Nuclei (%)” value [4] was 22% and 40% and the “Population Healthy Nuclei (%)” value [4] was 69% and 39%. The “Population Hoechst High Intensity Objects (%)” value [4] was 2% and 1%, the “Population Membrane Permeable-Phenotype (%)” value [4] was 0% and 8% and the “Population Mitotic Cells (%)” value [4] was 47% and 53%. For the same molecule, the “Population Normal (%)” value [4] was 97% and 98%, the “Population Pyknosed Nuclei (%)” value [4] was 8% and 20% and the “Population Tubulin-Different-Phenotype (%)” value [4] was 89% and 81%. For the same molecule, the “Total Cell Count” value [4] was 199 and 127, the “Population Apoptotic (%)” value [5] was 55% and 56% and the “Population Fragmented Nuclei (%)” value [5] was 17% and 32%. For the same molecule, the “Population Healthy Nuclei (%)” value [5] was 71% and 54%, the “Population Hoechst High Intensity Objects (%)” value [5] was 3% and 2% and the “Population Membrane Permeable-Phenotype (%)” value [5] was 0% and 7%. The “Population Mitochondria Different-Phenotype (%)” value [5] was 9% and 5%, the “Population Mitotic Cells (%)” value [5] was 44% and 43% and the “Population Normal (%)” value [5] was 96% and 97%. For the same molecule, the “Population Pyknosed Nuclei (%)” value [5] was 11% and 13%, the “Population Tubulin-Different-Phenotype (%)” value [5] was 57% and 56% and the “Total Cell Count” value [5] was 168 and 173. For the same molecule, the “Population Apoptotic (%)” value [6] was 84% and 58%, the “Population Fragmented Nuclei (%)” value [6] was 24% and 43% and the “Population Healthy Nuclei (%)” value [6] was 68% and 47%. The “Population Hoechst High Intensity Objects (%)” value [6] was 8% and 7%, the “Population Membrane Permeable-Phenotype (%)” value [6] was 0% and 6% and the “Population Mitotic Cells (%)” value [6] was 15% and 41%. For the same molecule, the “Population Normal (%)” value [6] was 91% and 92%, the “Population Pyknosed Nuclei (%)” value [6] was 6% and 9% and the “Population Tubulin-Different-Phenotype (%)” value [6] was 91% and 78%. The “Total Cell Count” value [6] was 216 and 139.
